HSF-1 act = HSF-1 activators, primary screen, NIH3T3-HGL cells, MG132 stress, luminescence, single point; 1.7% of 300,000 active; NIH3T3-HGL HSF-1 luciferase reporter, 8 h; 100% = twice DMSO control signal; activation, % at 9 µM; AID 504408, 2011;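 active = mean replicate activation of at least 50% with a set share of replicates each reaching 50%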;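 note: 0% = median of the neutral control wells and 100% = twice that signal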
T cruzi inh = inhibitors of intracellular T. cruzi growth, primary screen, luminescence, NIH3T3 host cells. inhibition, % (test concentration not listed). T. cruzi beta-gal in NIH3T3, 90 h. 1.4% of 300,000 active;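 active = mean inhibition across valid replicates above about 55%, limit read from the data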;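 note: signal also drops with host cell toxicity which is not excluded here; 0% = plate median of DMSO wells and 100% = zero luminescence signal; higher percent means less beta-gal luminescence so fewer parasites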
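System – NIH/3T3 host cells with β-galactosidase reporter T. cruzi · Doses – single 50 nL compound addition per well in DMSO · Reagent – 5000 T. cruzi trypomastigotes/well · Medium – Low-serum DMEM with 2% FBS · Timing – ≥90 h infection period, 3 h prior cell attachment · Evaluation – parasite load inhibition, % · Technique – GalScreen luminescence, 60 min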
697 NFkB inh = inhibitors of PMA/ionomycin-induced NF-kB reporter, 697 cells, primary screen, B-cell NF-kB inhibitor project, cell-based, luminescence, uHTS. inhibition, % at 4 µM. 0.33% of 330,000 active. 697 B-cell NF-kB luciferase reporter, 16 h; in the data active = inhibition above about 35%
HSF1 inhib = HSF1 inhibitors in luciferase reporter cells, primary screen, cell-based, NIH3T3, luminescence; NIH3T3-HGL HSE-luciferase, MG132-induced, luminescence 8 h; active compounds read low; activity change, negative = inhibition, % at 7.5 µM (by protocol); 0.77% of 300,000 active; AID 2098, 2009;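 active = more than half of replicate wells show activity change below -50%, luminescence cut by over half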;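 note: luciferase reports HSF-1 transcriptional activity via heat shock element; 0% = median of DMSO wells and -100% = zero luminescence signal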
Jurkat NFkB inh = inhibitors of induced NF-kB luciferase reporter, primary screen, TCR NF-kB activation inhibitor project, cell-based, luminescence, uHTS; 0.53% of 330,000 active; inhibition, % at 4 µM; Jurkat, PMA/ionomycin-induced NF-kB luciferase reporter; in the data active = inhibition above about 50%
GPR7 antag = GPR7 receptor antagonists, primary screen, cell-based, fluorescence, single concentration. inhibition, % at 4.4 µM. AID 1861, 2009. 1.1% of 290,000 active. GPR7-expressing cells, fluorescence antagonist assay; in the data active = inhibition above about 16%, passing the limit was not always enough;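 note: cells stimulated with the agonist NPW; 0% = agonist with vehicle and 100% = vehicle without agonist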
Target sequence (P48145 whole entry, looked up): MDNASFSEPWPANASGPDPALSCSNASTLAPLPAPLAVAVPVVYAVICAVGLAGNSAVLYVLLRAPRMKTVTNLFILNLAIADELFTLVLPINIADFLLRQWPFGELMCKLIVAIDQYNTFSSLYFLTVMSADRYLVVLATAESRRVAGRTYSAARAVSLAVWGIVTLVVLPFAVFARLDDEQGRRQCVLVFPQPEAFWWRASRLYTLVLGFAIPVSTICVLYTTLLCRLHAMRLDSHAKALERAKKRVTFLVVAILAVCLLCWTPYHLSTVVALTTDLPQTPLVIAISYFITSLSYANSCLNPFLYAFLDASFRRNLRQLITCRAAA
* hit, by the source's call; . = no result given. This is a sample that favours compounds with a hit; in the whole collection about 4.8% have one here.

SMILES | HSF-1 act | T cruzi inh | 697 NFkB inh | HSF1 inhib | Jurkat NFkB inh | GPR7 antag
O=C(CSc1c2c(nc3ccccc13)CCCC2)NCc1ccco1 | 86* | 31 | -4 | 40 | 12 | -11
COc1cc(CNCCO)cc(Cl)c1OCc1ccc(Cl)cc1Cl | 0 | 47 | 1 | 3 | -10 | 58*
CC(=O)Nc1nc2ccc(S(=O)(=O)N3CCCC3)cc2s1 | 7 | 11 | -5 | -3 | 7 | 4
O=C(COC(=O)c1ccc(S(=O)(=O)NCc2ccco2)cc1)Nc1ccccc1OC(F)F | 103* | 11 | -24 | 49 | -9 | 8
CCSc1nnc(NC(=O)C(Cc2ccccc2)n2cccc2)s1 (stereo not drawn) | -79 | -4 | -25 | -75* | -5 | 1
Cc1cccc2cc(CN(Cc3ccco3)C(c3nnnn3CCc3ccccc3)C(C)C)c(=O)[nH]c12 (stereo not drawn) | 198* | 42 | -7 | 138 | -12 | -8
Cn1cnnc1SCC(=O)NN(c1ccccc1)c1ccccc1 | 5 | -8 | 0 | -1 | -5 | -8
Clc1ccc(C[n+]2cc(-c3ccccc3)n3c2CCCCC3)c(Cl)c1 | -4 | 55* | 3 | -11 | 20 | 29*
Nc1nc(N)c2cc(Sc3ccc4ccccc4c3)ccc2n1 | 4 | 58* | -18 | -4 | 26 | -10
Cc1ccc(/C=C/c2nnc(-c3cccc(C)c3)o2)cc1 | 26 | -3 | -71 | 16 | -35 | -8
Cc1cccc2sc(NNC(=O)c3ccc(S(=O)(=O)N4CC(C)CC(C)C4)cc3)nc12 (stereo not drawn) | -11 | 66* | 10 | -16 | -3 | -4
O=C(COC(=O)c1ccccc1F)NC(=O)NC1CCCC1 | . | . | 10 | . | -17 | .
CCOC(=O)C(C)Oc1cc(Cl)c(C=O)cc1OC (stereo not drawn) | 51* | 2 | -3 | 14 | 22 | -7
CC(NCc1ccccc1Cl)C(=O)Nc1ccc(C#N)cc1 (stereo not drawn) | -5 | -9 | 11 | -3 | 4 | 18*
CC(C(=O)N1CCc2ccccc21)N1CCN(Cc2ccc(Cl)cc2)CC1 (stereo not drawn) | 14 | 29 | 0 | -10 | 11 | -9
COc1ccc(N(C)S(=O)(=O)c2cccc(C(=O)OCC(=O)NCc3ccccc3OC)c2)cc1 | 2 | 4 | 5 | 0 | 5 | 19*
CSCCC(NS(=O)(=O)c1cccc(C(F)(F)F)c1)C(=O)N(C)CCOc1ccc(Cl)cc1 (stereo not drawn) | 65* | 26 | -1 | 34 | -2 | .
CC(C)(C)n1nc2c(c1NC(=O)c1ccc([N+](=O)[O-])cc1)CS(=O)(=O)C2 | 16 | 1 | -14 | -2 | 0 | -3
O=C(COc1ccccc1Cl)NCc1ccccc1 | 20 | -3 | -75 | 13 | -42 | 16
COc1cc(/C=N/NC(=S)NC2CC3C=CC2C3)cc(OC)c1OC (stereo not drawn) | 164* | 5 | 16 | 123 | -2 | 0
O=C(NCc1cccnc1)c1sc2cc(Cl)ccc2c1Cl | 6 | 42 | 3 | 5 | 4 | 13
CC(OC(=O)CC1Sc2ccccc2NC1=O)C(=O)NC1CCCC1 (stereo not drawn) | 5 | -14 | 9 | 0 | 4 | 5
COc1ccc2c(c1OC)C(=O)OC2N1C(=O)CC[C@H]1C(=O)Nc1ccc(F)cc1F (stereo partly drawn) | -1 | -18 | -6 | 5 | -1 | -3
O=C(OCC(=O)N1CCOCC1)c1ccccc1Cc1ccccc1 | 74* | -8 | -113 | 27 | -105 | -7
CCN(CC)c1ccc(C(=C2C=CC(=[N+](CC)CC)C=C2)c2ccccc2)cc1 | 95* | . | . | 95* | . | .
O=[N+]([O-])c1ccc2sc(SCc3nc4ccccn4c3Br)nc2c1 | 27 | -20 | -31 | 12 | 0 | -5
CN(CC(=O)Nc1ccc(F)cc1)C(=O)c1ccc(N2C(=O)CCC2=O)cc1 | . | . | 13 | . | -4 | .

High-throughput results deposited in PubChem BioAssay by several laboratories.
